Laboratory results from ChEMBL document CHEMBL1140978, “Synthesis and preliminary antibacterial evaluation of simplified thiomarinol analogs” (2009).
Where a name gives a salt, the structure may show the parent alone. Active and inactive are the calls of the source. No cut-off for these calls is given here.

Experiments:
Assay type in all cases: functional
Staphylococcus aureus [1] = assay: Antimicrobial activity against Staphylococcus aureus ATCC 25923 at 0.0172 uM after 17 hrs by disk diffusion assay; conditions: for zone of inhibition at 0.0172 µM: ATCC 25923, 17 h, read-out: IZ
Summary of the method: (§1)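 Disk diffusion per CLSI M2-A8. S. aureus grown on trypticase soy agar; five fresh colonies into trypticase soy broth, ~5 h standing at 35 °C, adjusted to A625 0.1 (0.5 McFarland), swabbed onto Mueller–Hinton agar. Compounds in 25% methanol/water, 15 µl loaded on 6 mm paper disks; plates ~17 h at 35 °C; inhibition zones recorded, duplicate plates per strain.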

Staphylococcus aureus [2] = assay: Antimicrobial activity against Staphylococcus aureus ATCC 6538 at 0.0172 uM after 17 hrs by disk diffusion assay; conditions: for zone of inhibition at 0.0172 µM: ATCC 6538, 17 h, read-out: IZ; summary of the method: as §1
Staphylococcus aureus [3] = assay: Antimicrobial activity against Staphylococcus aureus ATCC 6538 at 0.0344 uM after 17 hrs by disk diffusion assay; conditions: ATCC 6538, 17 h, read-out: IZ; summary of the method: as §1
Staphylococcus aureus [4] = assay: Antimicrobial activity against Staphylococcus aureus ATCC 6538 at 0.0602 uM after 17 hrs by disk diffusion assay; conditions: ATCC 6538, 17 h, read-out: IZ; summary of the method: as §1
Staphylococcus aureus [5] = assay: Antimicrobial activity against Staphylococcus aureus ATCC 25923 at 0.0602 uM after 17 hrs by disk diffusion assay; conditions: ATCC 25923, 17 h, read-out: IZ; summary of the method: as §1
Staphylococcus aureus [6] = assay: Antimicrobial activity against Staphylococcus aureus ATCC 25923 at 0.00686 uM after 17 hrs by disk diffusion assay; conditions: ATCC 25923, 17 h, read-out: IZ; summary of the method: as §1
Staphylococcus aureus [7] = assay: Antimicrobial activity against Staphylococcus aureus ATCC 6538 at 0.00686 uM after 17 hrs by disk diffusion assay; conditions: ATCC 6538, 17 h, read-out: IZ; summary of the method: as §1
Staphylococcus aureus [8] = assay: Antimicrobial activity against Staphylococcus aureus ATCC 6538 at 0.019 uM after 17 hrs by disk diffusion assay; conditions: ATCC 6538, 17 h, read-out: IZ
Summary of the method: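 Disk diffusion on Mueller–Hinton agar (broth 2.1% w/v, agar 1.7%), following CLSI M2-A8. Inoculum from five fresh trypticase soy agar colonies grown about 5 h standing at 35 °C in trypticase soy broth, then adjusted to A625 0.1 (0.5 McFarland) and swabbed onto plates. Compounds in 25% methanol/water, 15 µl loaded on 6 mm paper disks. Plates incubated about 17 h at 35 °C, inhibition zones recorded, duplicate plates.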

Staphylococcus aureus [9] = assay: Antimicrobial activity against Staphylococcus aureus ATCC 25923 at 0.019 uM after 17 hrs by disk diffusion assay; conditions: ATCC 25923, 17 h, read-out: IZ; summary of the method: as §1

Structure (SMILES) | Activity (Staphylococcus aureus [1]) | Activity (Staphylococcus aureus [2]) | zone of inhibition at 0.0172 µM (Staphylococcus aureus [1]) | zone of inhibition at 0.0172 µM (Staphylococcus aureus [2]) | also measured
C/C(=C1\CCOC1=O)[C@@H](O)[C@@H]1OCC[C@@H](O)[C@H]1O | inactive | inactive |  |  | 
CCCCCC[C@H]1CO[C@@H]([C@H](O)/C(C)=C/C(=O)OCC)[C@H](O)[C@@H]1O | inactive | inactive |  |  | 
CCCCNC(=O)/C=C(\C)[C@@H](O)[C@@H]1OC[C@H](C/C=C/[C@@H](C)[C@H](C)O)[C@@H](O)[C@H]1O |  |  |  |  | zone of inhibition at 0.0344 µM (Staphylococcus aureus [3]): 14 mm
C/C(=C\C(=O)OCCCCCCCC(=O)N[C@H]1CCCNC1=O)[C@@H](O)[C@@H]1OC[C@H](C/C=C/[C@@H](C)[C@H](C)O)[C@@H](O)[C@H]1O [THIOMARINOL H] |  |  | 10 mm | 16 mm | 
CCOC(=O)/C=C(\C)[C@@H](O)[C@@H]1OC[C@H](C/C=C/[C@@H](C)[C@H](C)O)[C@@H](O)[C@H]1O |  |  | 21 mm | 22 mm | 
C/C(=C\C(=O)OCCCCCCCCC(=O)O)C[C@@H]1OC[C@H](C[C@H]2O[C@@H]2[C@@H](C)[C@H](C)O)[C@@H](O)[C@H]1O [PSEUDOMONIC ACID A CALCIUM SALT] |  |  | 26 mm | 32 mm | 
CCOC(=O)/C=C(\C)[C@@H](O)[C@@H]1OCC[C@@H](O)[C@H]1O | inactive | inactive |  |  | 
C/C(=C\C(=O)O)[C@@H](O)[C@@H]1OC[C@H](C/C=C/[C@@H](C)[C@H](C)O)[C@@H](O)[C@H]1O | inactive | inactive |  |  | 
CCN(CC)C(=O)/C=C(\C)[C@@H](O)[C@@H]1OC[C@H](C/C=C/[C@@H](C)[C@H](C)O)[C@@H](O)[C@H]1O |  |  |  |  | zone of inhibition at 0.0344 µM (Staphylococcus aureus [3]): 15 mm
CN(C)[C@@H]1C(O)=C(C(N)=O)C(=O)[C@@]2(O)C(O)=C3C(=O)c4c(O)cccc4[C@@](C)(O)[C@H]3C[C@@H]12 [TETRACYCLINE HYDROCHLORIDE] |  |  |  |  | zone of inhibition at 0.0602 µM (Staphylococcus aureus [4]): 28 mm; zone of inhibition at 0.0602 µM (Staphylococcus aureus [5]): 29 mm
CN[C@@H]1[C@H](O[C@H]2[C@H](O[C@H]3[C@H](O)[C@@H](O)[C@H](N=C(N)N)[C@@H](O)[C@@H]3N=C(N)N)O[C@@H](C)[C@]2(O)C=O)O[C@@H](CO)[C@H](O)[C@H]1O [STREPTOMYCIN SULFATE] |  |  |  |  | zone of inhibition at 0.00686 µM (Staphylococcus aureus [6]): 14 mm; zone of inhibition at 0.00686 µM (Staphylococcus aureus [7]): 16 mm
C/C(=C1/CCOC1=O)[C@@H](O)[C@@H]1OCC[C@@H](O)[C@H]1O | inactive | inactive |  |  | 
C/C(=C\C(=O)OC(C)C)[C@@H](O)[C@@H]1OC[C@H](C/C=C/[C@@H](C)[C@H](C)O)[C@@H](O)[C@H]1O |  |  | 21 mm | 22 mm | 
COC(=O)/C=C(\C)[C@@H](O)[C@@H]1OC[C@H](C/C=C/[C@@H](C)[C@H](C)O)[C@@H](O)[C@H]1O |  |  | 13 mm | 16 mm | 
CC1(C)S[C@@H]2[C@H](NC(=O)Cc3ccccc3)C(=O)N2[C@H]1C(=O)O [PENICILLIN G SODIUM] |  |  |  |  | zone of inhibition at 0.019 µM (Staphylococcus aureus [8]): 40 mm; zone of inhibition at 0.019 µM (Staphylococcus aureus [9]): 32 mm
